Laboratory results from ChEMBL document CHEMBL1124103, “Potential antitumor agents. 56. "Minimal" DNA-intercalating ligands as antitumor drugs: phenylquinoline-8-carboxamides” (J Med Chem, 1988).
Values joined by “and” are separate entries in the source; they are usually repeats but may differ in a detail not shown here. Identical values can stand only once.

How the values were obtained:
[1] = Ionization constant of chromophore measured by UV spectroscopy in 20% dimethylformamide.; assay type: physicochemical
Outline: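 Chromophore pKa measured by UV spectroscopy in 20% dimethylformamide.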

Nucleic Acid = assay: Displacement of ethidium from poly(dA/T) or poly(dG/C)-DNA; assay type: nucleic-acid assay
Outline: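 Association constants (M⁻¹) for binding to poly[d(AT)] and poly[d(GC)] measured by ethidium displacement, assuming ligand and ethidium compete for intercalation sites; reported as log K.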

L1210 = assay: Compound concentration that reduces cell growth of L1210 leukemia cultures to 50% of controls after 70h.; assay type: functional, cell-based; conditions: Mus musculus, L1210, 70 h
Mus musculus [2] = organism: Mus musculus; assay: Percentage increase in lifespan of treated animals(at the optimal dose) compared to controls. Average lifespan of control animals was 11 days (P388).; assay type: functional
Mus musculus [3] = assay: Optimal dose administered intraperitoneally on days 1,5 and 9 after intraperitoneal inoculation of P388 leukemia cells.; assay type: functional
Mus musculus [4] = organism: Mus musculus; assay: Percentage increase in lifespan of treated animals(at the optimal dose) compared to controls. Average lifespan of control animals was 17 days (Lewis lung carcinoma cells).; assay type: functional
Mus musculus [5] = assay: Optimal dose administered intraperitoneally on days 5,9 and 13 after intravenous inoculation of lewis lung carcinoma cells.; assay type: functional
Mus musculus [6] = assay: Percentage increase in lifespan of treated animals(at 100 mg/kg optimal dose) compared to controls. Average lifespan of control animals was 17 days (Lewis lung carcinoma cells).

SMILES | pKa [1] | Log K (Nucleic Acid) | IC50 (L1210) [nM] | ILS max (Mus musculus [2]) [%] | OD (Mus musculus [3]) [mg/kg] | ILS max (Mus musculus [4]) [%] | OD (Mus musculus [5]) [mg/kg] | ILS max (Mus musculus [6]) [%] | ILSmax (Mus musculus [2]) | ILSmax (Mus musculus [4])
CN(C)CCNC(=O)c1cccc2c(-c3ccccc3)ccnc12 | 3.04 | 4.73 and 4.77 | 14700 | <20 | 150 | – | – | – | – | –
CN(C)CCNC(=O)c1cccc2cc(-c3ccccc3)cnc12 | 2.58 | 5.68 and 5.7 | 2600 | 27 | 100 | <40 | 100 | – | – | –
CN(C)CCNC(=O)c1cccc2cccnc12 | – | 5.12 and 5.17 | > 25000 | <20 | 100 | – | – | – | – | –
CN(C)CCNC(=O)c1cccc2ccc(-c3ccccc3)nc12 | 2.75 | 5.97 and 5.92 | 1300 | 91 | 100 | – | 100 | 70 | – | –
CN(C)CCNC(=O)c1ccc(-c2ccccc2)c2cccnc12 | 3.13 | 4.74 and 4.79 | 13700 | <20 | 100 | – | – | – | – | –
CN(C)CCNC(=O)c1cc(-c2ccccc2)cc2cccnc12 | 2.93 | 6.12 and 5.96 | 910 | – | 65 | – | 100 | – | 29 | 31
CN(C)CCNC(=O)c1cccc2cc3ccccc3nc12 | – | – | – | 91 | 66 | – | 100 | – | – | –
